From the RNAGym collection of RNA variant scans (doi:10.1101/gad.245936.114) come the findings set out here.

First the molecules themselves.
B1: tRNA (parent)
chain: CUCUCGGUAGCCAAGUUGGUUUAAGGCGCAAGACUUUAAUUUAUCACUACGAAAUCUUGAGAUCGGGCGUUCGACUCGCCCCCGGGAGAUUUUUUCCUCGAGCAA

This sample holds only a part of the variants without activity. Bounds are passed on as bounds.

In this data set the parent is B1. The experiment in a line: nonsense suppression (GFP-seq) (ratio to wild type); higher = more function; SUP4oc tRNA, yeast GFP reporter sort-seq. Put shortly: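 Nonsense suppression (GFPSEQ) is the median GFP/RFP ratio of each sorting bin, weighted by the variant's estimated share of cells in that bin and expressed relative to the unmutated parent tRNA. Yeast strains carried genome-integrated variants of an ochre-suppressor tRNA from a library with ~3% random mutations, plus a galactose-driven GFP ochre reporter and RFP, and were grown in raffinose/galactose medium containing 80 mg/L adenine. Cells were sorted into GFP/RFP bins, each bin was Illumina-sequenced (phred ≥30), and variants were kept only with ≥100 reads and ≥30 cells.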
Take UUCUCGGUAGCCAAGUUAGUGUAAGGUGCAAGACUUUAAUUUAUCACUACGAAAUCUUGAGAUCGGGCGUUCGACUCGCCCCCGGGAGAUUUUUUCCUCGAGCAA: the nonsense suppression was at most 0.026.

Regarding UUCUCGGUAGCCAAGUUGGUUUAAGACGCAAGACUUUAAUUUAUCACUACGAAAUCUUGAGAUCGGGCGUUCGACUCGCCCCCGGGAGAUUUUUUCCUCGAGCAA, the nonsense suppression was at most 0.026.

Consider GUCGCGGUAGCCAAGUUGGUUUAAGGCGCAAGACUUUAAUUUAUCACUACGAAAUCUUGAGAUCGGGCGUUCGACUCCCCCCCGGGAGAUUUUUUCCUCGAGCAA, for which the nonsense suppression was at most 0.026.

For the variant UUUUCGGUAGCUAAGUUGGUUUAAGGCGCAAGACUUUAAUUUAUCACUACGAAAUCUUGAGAUCGGGCGUUCGACUCGCCCCCGGGAGAUUUUUUCCUCGAGCAA, the nonsense suppression was at most 0.026.

Regarding UUCUCGGUAGCCAGGUUGGUUUAAGGCGCAGGACUUUAAUUUAUCACUACGAAAUCUGGAGAUCGGGCGUUCGACUCGCCCCCGGGAGAUUUUUUCCUCGAGCAA, the nonsense suppression was at most 0.026.

On to UUCUCGUUAGCCAAAUUGGUUUAAGGCGCAAGACAUUAAUUUAUCACUACGAAAUCUUGAGGUCGGGCGUUCGACUCGCCCCCGGGAGAUUUUUUCCUCGAGCAA, for which the nonsense suppression is at most 0.026.

For the variant GUCUCGGUAGCCAAGUUGGUUUAAAGCGCAAGACUUUAAUUUAUCACUACGAAAUCUUGAGAUCAGGCGUUCGACUCGCCCCGGGGAGAUUUUUUCCUCGAGCAA, the nonsense suppression was at most 0.026.

On to UUCUCGGUAGCCAAGUUGGUUUAAGGCGCAAGACUUUAAUUUAUCACUACGAAUUCUUGAGAUCGGGCGUUCGACUCGCCCCCGGGAAAUUUUUUCCUCGAGCAA, for which the nonsense suppression worked out at 0.209.

As for UUCUCGGUAGCCAAGUUGGUUUAAGGCGCAAGACUUUAAUUUAUCACUACGAAAUCUUGAGAUCGUGCGUUCGACUCGCCCCCGGAAGAUUUUUUCCUCGAGCAA, the nonsense suppression is at most 0.026.

Take UUCUCGGUAGCCAAGUUGGUUUAAGACGCAAGACUUUAAUUUAUCACUACGAAAUCUUGAGAUCGGGCUUUCGACUCGUCCCCGGGAGAUUUUUUCCUCGAGCAA: the nonsense suppression is at most 0.026.

For UUAUCGGAAGCCAAGUCGGUUUAAGGCGCAAGACUUUAAUUUAUCACUACGAAAUCUUGAGAUCGGGCGUUCGACUCGCCCCCGGGAGAUUUUUUCCUCGAGCAA, the nonsense suppression was at most 0.026.

In the case of GUCUCGGGAGCCAAGUUGGUUUAAGGCGCAAGACUUUAAUUUAUCACUACGAAAUCUUGAGACCGGGCGUUCUACUCGCCCCCGGGAGAUUUUUUCCUCGAGCAA, the nonsense suppression is at most 0.026.

As for GUCUCGGUAGCCAAGUUGGUUUAAGGCGAAAGAUUUUAAUUUAUCACUACGAAAUCUUGAGAUCGGGCGUUCGACUCGCCCCCGGGAGAUUUUUUCCUCGAGCAA, the nonsense suppression was at most 0.026.

Take GUCUCGGCAGCCAAGUUGGUUUAAGGCGCAAGACUUUAAUUUAUCACUACGAAAGCUUGAGAUCGGGCCUUCGACUCGCCCCCGGGAGAUUUUUUCCUCGAGCAA: the nonsense suppression is at most 0.026.

On to UUCUCCGUAUCCAAGUUGGUUUAAGGCGCAAGACUUUAAUUUAUCACUACGAAAUCUCGAGAUCGGGCGUUCGACUCGCCCCCGGGAGAUUUUUUCCUCGAGCAA, for which the nonsense suppression is at most 0.026.

For GUCUCGGUAGCCAAGUUGGUUUAAGGCGCAAGACUUUAAUUUAUCACUACGAAAUCUUGAGAUCGGGCGUUCAACUCGCCCCCGGGAGAUUUUUUCCUCGAGCAA, the nonsense suppression is 0.0631.

As to UUCUCGGUAGCCAAGUUGGUUUGAGGCGUAAGACUUUAAUUUAUCACUACGAAAUCUUGAGAUGGGGCGUUCGACUCGCCCCCGGGAGAUUUUUUCCUCGAGCAA, the nonsense suppression is at most 0.026.

Consider UUCUCGGUAGCCAUGUUGGUUUAAGGCGCAAGACUUUAAUUUAUCACUACGAAAUCUUGAGAUCGGGCGUUCGACUCGCCCCCGGGAGAUUUUUUCCUCGAGCAA, for which the nonsense suppression is at most 0.026.

Take UUCUCGGUAGCCAAGUUGGUUUAAGGCGCAAGACUUUAAUUUAUCACUACGAAAUCUUGAGAUCGAGCGUUCGACUCGCCCCCGGGAGAUUUUUUCCUCGAGCAA: the nonsense suppression was found to be 0.254.

Turning to GUCUCGGUAGCCAAGUUGGGUUUAGGAGCAAGACUUUAAUUUAUCACUACGAAAUCUUGAGAUCGGGCGUUCGACACGCCCCCGGGAUAUUUUUUCCUCGAGCAA, the nonsense suppression is at most 0.026.

As to GUCUCGGUAGCCAAGAUGGUUUAAGGCGCAAGACUUUAAUUUAUCACUACGAAAUCUUGAGAUCGGGCGUUCGACUCGCCCCCGGGAGAUUUUUUCCUCGAGCAA, the nonsense suppression was 0.777.

Turning to GUCUCGGUAGCCAAGUUGGCUUAAGGCGCAAGACUUUAAUUUAUCACUACGAAAUCUUGAGAUCGGGCGUUCGACUCGCCCCCGGGAGAUUUUUUCCUCGAGCAA, the nonsense suppression is 0.0266.

In the case of UUGUCGGUAGCCAAGUUGGUUUAAGGCGCAAGACUUUAAUUUAUCACUACGAAAUCUUGAGAUCGGGCGUUCGACUCGCCCCCGGAAGAUUUUUUCCUCGAGCAA, the nonsense suppression is at most 0.026.

Regarding GUCUCGGUAGCCAAGUUGGUUUAAGGCGCAAGACUUUAAUUUAUCACUACGAAAUCUUGAGAUAGGGCGUUCGACUCGCCCCCGGGAGAUUUUUUCCUCGAGCAA, the nonsense suppression was at most 0.026.

Consider UUCUUGGUAGCCAAGUUGGUUCAAGGCGCAAGACUUUAAUUUAUCACUACGAAAUCUUGAGACCGGGCGUUCGACUCGCCCCCGGGAGAUUUUUUCCUCGAGCAA, for which the nonsense suppression was at most 0.026.

Regarding UUCUCGCUAGCCAAGUUGGUUUAAGGCGCAAGACUUUAAUUUAUCACUACGAAAUCUUGAGAUCGGGCCUUCGACUCGCCCCCGCGAGAUUUUUUCCUCGAGCAA, the nonsense suppression was at most 0.026.

Regarding GUCUCUGUAGCCAAGUUGGUUUAAGGCGCAAGACUUUAAUUUAUCACUACGAAAUCUUGAGAUCGUGCGUUCUACUCGCCCCCGGGAGAUUUUUUCCUCGAGCAA, the nonsense suppression is at most 0.026.
